These results are taken from ChEMBL document CHEMBL4316604, “Discovery of Isaindigotone Derivatives as Novel Bloom's Syndrome Protein (BLM) Helicase Inhibitors That Disrupt the BLM/DNA Interactions and Regulate the Homologous Recombination Repair” (J Med Chem, 2019).

The structures appear in SMILES notation. The source made the active and inactive calls. No cut-off for these calls is given here.

The target of test [1] is T1, RecQ-like DNA helicase BLM (Homo sapiens, UniProt P54132). The experiment in a line: Inhibition of ATP hydrolysis activity of His-tagged BLM (unknown origin) expressed in Escherichia coli BL21 (DE3) at 1 to 10 uM.
In test [2] the test system is RecQ-like DNA helicase BLM (Homo sapiens), P54132 [I1168A]. The experiment in a line: Inhibition of His-tagged BLM I1168A mutant (unknown origin) binding to DNA assessed as effect on unbound DNA. The method, boiled down:
(§1)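 Biotinylated forked DNA (50 nM) immobilised on streptavidin plates overnight at 4 °C. BLM or mutant (100 nM final) premixed with serially halved ligand in 3% BSA blocking buffer, ≤1% DMSO, 1 h on ice. Applied to the blocked plate for 1 h at 37 °C. Bound BLM detected with anti-BLM and HRP secondary, TMB, A450; Hill fit.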

Test [3] relates to RecQ-like DNA helicase BLM (Homo sapiens), P54132 [Y995A]. The experiment in a line: Inhibition of His-tagged BLM Y995A mutant (unknown origin) binding to DNA assessed as effect on unbound DNA. The method, boiled down: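 Truncated His-tagged BLM (residues 642-1296) mutant expressed in E. coli BL21(DE3). ELISA with 5′-biotin forked DNA (50 nM) immobilized on streptavidin plates at 4 °C overnight. BLM at 100 nM final was premixed with half-diluted compound (≤1% DMSO) on ice for 1 h, then added at 37 °C for 1 h. Bound BLM was detected with anti-BLM/HRP-TMB at A450; curves were Hill-fitted.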

The target of test [4] is T1, RecQ-like DNA helicase BLM. The experiment in a line: Inhibition of BLM recruitment to DSB sites on chromosomes in human HCT116 cells at 0.5 to 1 uM after 48 hrs by ChIP assay. In kind it is cell-based. The procedure, abridged:
(§2)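 HCT116 cells co-transfected with HRR(−) reporter DSB model (or chromosomal I-SceI DSBs) and I-SceI; after 24 h given 0–2 μM ligand for 24 h. Crosslinked in 1% formaldehyde, chromatin digested by micrococcal nuclease to 0.2–0.5 kb, IP with anti-BLM or anti-RAD51 (IgG control). qPCR at DSB sites, normalised to untreated; triplicate.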

Test [5] has as its target T1, RecQ-like DNA helicase BLM. The experiment in a line: Inhibition of His-tagged BLM (unknown origin) expressed in Escherichia coli BL21 (DE3) assessed as reduction in BLM helicase unwinding activity at 1 uM using 5'-biotin labeled forked-DNA as substrate after 1 hr by PAGE analysis. The procedure, abridged:
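BLM642-1296 (His-tagged, E. coli BL21(DE3)) preincubated with ligand (1.0, 10, 50 μM; ≤1% DMSO) for 1 h at 4 °C. Reaction: 8 nM annealed 5′-biotin duplex forked DNA, 32 nM BLM, 2 mM ATP, 0.1% BSA, 1 h.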

Test [6] has as its target T1, RecQ-like DNA helicase BLM. The experiment in a line: Inhibition of His-tagged BLM (unknown origin) expressed in Escherichia coli BL21 (DE3) assessed as reduction in BLM helicase unwinding activity using 5'-biotin labeled forked-DNA as substrate after 1 hr by PAGE analysis.
For test [7], the target named is T1, RecQ-like DNA helicase BLM. The experiment in a line: Inhibition of 5'-biotin labeled duplex forked-DNA binding to BLM (unknown origin) assessed as increase in unbound DNA levels after 1 hr by ELISA. The method, boiled down:
as §1

For test [8], the target named is T1, RecQ-like DNA helicase BLM. The experiment in a line: Inhibition of BLM in human HCT116 cells assessed as induction of HRR up-regulation at 1 uM after 24 hrs in presence of siRNA by GFP-based flow cytometry. The test is classed as cell-based. The procedure, abridged: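 HCT116 cells (2×10^5) co-transfected with DR-GFP HRR reporter and I-SceI plasmid; 24 h later treated with 0–2 μM ligand (reference 0–50 μM); BLM siRNA knockdown where stated. GFP-positive cells counted by flow cytometry and normalised to untreated; triplicate, mean ± SD.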

Test [9] deals with T1, RecQ-like DNA helicase BLM. The experiment in a line: Inhibition of BLM recruitment to DSB sites on HRR in human HCT116 cells at 0.5 to 1 uM after 48 hrs by ChIP assay. In kind it is cell-based. The procedure, abridged: as §2
Test [10] addresses T1, RecQ-like DNA helicase BLM. The experiment in a line: Inhibition of BLM in human HCT116 cells assessed as induction of RAD51 recruitment to DSB sites on HRR at 0.5 to 1 uM after 48 hrs by ChIP assay. The test is classed as cell-based. The procedure, abridged:
as §2

Test [11] deals with T1, RecQ-like DNA helicase BLM. The experiment in a line: Inhibition of BLM in human HCT116 cells assessed as induction of RAD51 foci accumulation on gamma-H2AX foci at 1 to 2 after 24 hrs by immunofluorescence assay. The test is classed as cell-based. The method, boiled down:
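HCT116 cells treated 24 h, fixed in 4% paraformaldehyde, permeabilised with 0.5% Triton X-100, blocked in 5% goat serum. Stained with γ-H2AX and RAD51 antibodies overnight at 4 °C, Alexa 488/647 secondaries and DAPI. Imaged by confocal microscopy for foci co-localisation.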

For test [12], the system named is HCT-116. The experiment in a line: Induction of apoptosis in human HCT116 cells assessed as apoptotic cells after 48 hrs by Hoechst/propidium iodide-staining based flow cytometry. In kind it is functional, cell-based.
Test [13] deals with HCT-116. The experiment in a line: Induction of apoptosis in human HCT116 cells assessed as increase in cleaved caspase 3 expression at 2 uM after 48 hrs by Western blot analysis. In kind it is functional, cell-based. The procedure, abridged: (§3)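 HCT116 cells treated with ligand (DNA-damage proteins 24 h, apoptosis proteins 48 h), lysed in RIPA at 4 °C. 40 μg protein per lane resolved by SDS-PAGE, blotted to PVDF, probed with damage and apoptosis antibody panels; β-actin loading control; chemiluminescent detection.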

Test [14] has as its system HCT-116. The experiment in a line: Induction of apoptosis in human HCT116 cells assessed as increase in cleaved PARP expression at 2 uM after 48 hrs by Western blot analysis. The test is classed as functional, cell-based. The procedure, abridged:
as §3

Test [15] has as its system HCT-116. The experiment in a line: Chemosensitization activity in human HCT116 cells assessed as cisplatin-induced antiproliferative activity at 1.25 uM in presence of cisplatin and BLM siRNA after 24 hrs by MTT assay (reference value: 15.4%). The test is classed as functional, cell-based.
The target of test [16] is RecQ-like DNA helicase BLM (Homo sapiens, UniProt P54132, Y995A). The experiment in a line: Binding affinity to His-tagged BLM Y995A mutant (unknown origin) expressed in Escherichia coli BL21 (DE3) by ITC assay. The procedure, abridged:
(§4)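 ITC at 25 °C in 2 mM MgCl2, 10 mM KH2PO4, pH 7.5: ligand (0.6 mM, syringe) titrated in 10 μL injections, 300 s apart, into BLM642-1296 wild-type or point mutant, or DNA (0.04 mM, cell). His-tagged BLM from E. coli BL21(DE3), induced with […] at 16 °C for 24 h. Heats integrated, fitted to 1:1 model for KD.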

The target in test [17] is RecQ-like DNA helicase BLM (Homo sapiens, UniProt P54132, M1111A). The experiment in a line: Binding affinity to His-tagged BLM M1111A mutant (unknown origin) expressed in Escherichia coli BL21 (DE3) by ITC assay. The method, boiled down:
as §4

The target of test [18] is RecQ-like DNA helicase BLM (Homo sapiens, UniProt P54132, E1143A). The experiment in a line: Binding affinity to His-tagged BLM E1143A mutant (unknown origin) expressed in Escherichia coli BL21 (DE3) by ITC assay. The method, boiled down: as §4
Test [19] relates to HCT-116. The experiment in a line: Induction of apoptosis in human HCT116 cells assessed as up-regulation of CHK2 phosphorylation up to 2 uM after 24 hrs by Western blot analysis.

T1 sequence (P54132 whole entry): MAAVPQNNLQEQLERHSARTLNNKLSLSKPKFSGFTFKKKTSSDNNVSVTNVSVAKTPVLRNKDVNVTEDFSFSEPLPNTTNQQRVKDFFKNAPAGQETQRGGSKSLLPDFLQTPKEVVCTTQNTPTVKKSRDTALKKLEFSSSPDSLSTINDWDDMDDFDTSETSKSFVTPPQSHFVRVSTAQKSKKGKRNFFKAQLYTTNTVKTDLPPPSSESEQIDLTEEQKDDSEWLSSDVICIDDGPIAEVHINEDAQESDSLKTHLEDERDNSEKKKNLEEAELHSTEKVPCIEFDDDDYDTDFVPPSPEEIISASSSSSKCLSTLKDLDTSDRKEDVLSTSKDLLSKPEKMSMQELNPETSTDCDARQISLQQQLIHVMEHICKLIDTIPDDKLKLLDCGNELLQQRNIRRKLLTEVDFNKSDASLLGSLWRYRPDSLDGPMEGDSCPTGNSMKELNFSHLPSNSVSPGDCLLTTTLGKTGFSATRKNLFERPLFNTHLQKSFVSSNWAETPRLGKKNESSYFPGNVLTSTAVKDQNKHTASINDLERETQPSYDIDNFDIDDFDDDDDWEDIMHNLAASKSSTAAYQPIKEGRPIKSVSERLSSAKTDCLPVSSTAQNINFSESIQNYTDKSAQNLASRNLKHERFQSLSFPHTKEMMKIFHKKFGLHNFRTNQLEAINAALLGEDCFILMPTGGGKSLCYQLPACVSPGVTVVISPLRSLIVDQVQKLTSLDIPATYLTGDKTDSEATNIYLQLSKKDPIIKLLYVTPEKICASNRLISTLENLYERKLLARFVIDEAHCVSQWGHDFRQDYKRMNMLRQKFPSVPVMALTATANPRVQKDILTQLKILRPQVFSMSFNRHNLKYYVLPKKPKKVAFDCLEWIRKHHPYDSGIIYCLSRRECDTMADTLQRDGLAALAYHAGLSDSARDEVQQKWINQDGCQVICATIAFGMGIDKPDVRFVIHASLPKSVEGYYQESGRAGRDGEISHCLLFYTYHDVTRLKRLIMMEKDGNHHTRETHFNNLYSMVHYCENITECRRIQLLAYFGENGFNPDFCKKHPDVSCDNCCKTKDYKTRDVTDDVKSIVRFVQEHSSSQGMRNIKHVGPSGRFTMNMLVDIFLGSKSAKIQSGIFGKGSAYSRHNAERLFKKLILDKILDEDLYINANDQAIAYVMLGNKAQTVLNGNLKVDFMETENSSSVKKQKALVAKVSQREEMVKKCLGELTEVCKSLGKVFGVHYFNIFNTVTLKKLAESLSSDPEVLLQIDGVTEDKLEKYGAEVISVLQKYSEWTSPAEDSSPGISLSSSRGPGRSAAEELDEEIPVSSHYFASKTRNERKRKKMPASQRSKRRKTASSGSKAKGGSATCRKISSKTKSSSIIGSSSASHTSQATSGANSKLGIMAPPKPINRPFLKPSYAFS
Sequence of RecQ-like DNA helicase BLM (Homo sapiens), P54132 [Y995A] (P54132 whole entry Y995A, the tested form may be a part): as the sequence (P54132 whole entry) above, with Y995A counted along it
Sequence of RecQ-like DNA helicase BLM (Homo sapiens, UniProt P54132, Y995A) (P54132 whole entry Y995A): as the sequence (P54132 whole entry) above, with Y995A counted along it
Sequence of RecQ-like DNA helicase BLM (Homo sapiens, UniProt P54132, M1111A) (P54132 whole entry M1111A): as the sequence (P54132 whole entry) above, with M1111A counted along it
Sequence of RecQ-like DNA helicase BLM (Homo sapiens, UniProt P54132, E1143A) (P54132 whole entry E1143A): as the sequence (P54132 whole entry) above, with E1143A counted along it
Sequence of RecQ-like DNA helicase BLM (Homo sapiens), P54132 [I1168A] (P54132 whole entry I1168A): as the sequence (P54132 whole entry) above, with I1168A counted along it

`CCN(CC)CCCNc1cc2nc3n(c(=O)c2cc1F)CC/C3=C\c1ccc(C(C)C)cc1`: the inhibition result in test [1], in [2] and in test [3] was “inactive” each time. Also, the inhibition entry in [4], in [5], in test [8], in test [9], in test [10] and in [11] was “Active” throughout. For the same molecule, the figures for the IC50 in test [6] and in test [7] were 0.95 µM and 3.95 µM, respectively. In [7], the inhibition result was “Dose-dependent effect”. In addition, the Activity entry in the test with HCT-116 [12] and in the test on HCT-116 [19] was “Dose-dependent effect” throughout. The outcome in the test on HCT-116 [13], in the test on HCT-116 [14] and with HCT-116 [15] was Active. Also, the Kd in test [16] stood at 5 µM; in [17], 4.9 µM; in test [18] it was 6 µM.
